# Assay results as given in ChEMBL document CHEMBL1140055, “Mixed-lineage kinase 1 and mixed-lineage kinase 3 subtype-selective dihydronaphthyl[3,4-a]pyrrolo[3,4-c]carbazole-5-ones: optimization, mixed-lineage kinase 1 crystallography, and oral in vivo activity in 1-methyl-4-phenyltetrahydropyridine models” (J Med Chem, 2008).
# The source made the active and inactive calls. No cut-off for these calls is given here.
# Experiments:
# [1] = target: T1, Mitogen-activated protein kinase kinase kinase 11 (Homo sapiens, UniProt Q16584); assay: Inhibition of GST-fused human MLK3 at 1 uM
# How it was run: (§1)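 Baculovirus-expressed GST fusions of human MLK1 or MLK3 kinase domain (50 ng MLK1, 100 ng MLK3), myelin basic protein substrate at 500 µg/mL.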
# Target sequence in this assay (Q16584 whole entry, looked up, the tested form may be a part): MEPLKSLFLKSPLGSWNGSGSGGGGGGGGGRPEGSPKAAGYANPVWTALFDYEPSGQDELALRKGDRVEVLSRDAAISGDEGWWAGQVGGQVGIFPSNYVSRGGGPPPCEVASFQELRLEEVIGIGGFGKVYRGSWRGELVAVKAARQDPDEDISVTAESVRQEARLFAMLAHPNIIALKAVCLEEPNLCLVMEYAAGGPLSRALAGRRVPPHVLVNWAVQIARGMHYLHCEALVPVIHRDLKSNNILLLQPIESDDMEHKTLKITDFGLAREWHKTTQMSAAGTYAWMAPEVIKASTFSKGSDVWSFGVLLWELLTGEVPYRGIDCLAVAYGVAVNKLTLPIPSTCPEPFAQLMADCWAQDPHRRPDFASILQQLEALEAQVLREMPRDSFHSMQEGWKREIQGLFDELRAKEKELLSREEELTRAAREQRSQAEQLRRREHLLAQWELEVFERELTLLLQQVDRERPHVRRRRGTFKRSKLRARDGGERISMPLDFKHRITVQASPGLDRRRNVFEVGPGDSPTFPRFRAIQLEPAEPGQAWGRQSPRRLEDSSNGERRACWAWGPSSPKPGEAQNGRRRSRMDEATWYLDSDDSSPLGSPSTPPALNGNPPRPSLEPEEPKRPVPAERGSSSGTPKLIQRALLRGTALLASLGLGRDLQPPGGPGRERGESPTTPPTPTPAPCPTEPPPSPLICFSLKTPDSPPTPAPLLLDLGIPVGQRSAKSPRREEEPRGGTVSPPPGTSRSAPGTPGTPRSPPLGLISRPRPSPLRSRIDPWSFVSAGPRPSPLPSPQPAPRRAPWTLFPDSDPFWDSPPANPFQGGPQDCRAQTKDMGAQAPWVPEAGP
# [2] = target: T2, Mitogen-activated protein kinase kinase kinase 9 (Homo sapiens, UniProt P80192); assay: Inhibition of GST-fused human MLK1 at 1 uM; how it was run: as §1
# Target sequence in this assay (P80192 whole entry, looked up, the tested form may be a part): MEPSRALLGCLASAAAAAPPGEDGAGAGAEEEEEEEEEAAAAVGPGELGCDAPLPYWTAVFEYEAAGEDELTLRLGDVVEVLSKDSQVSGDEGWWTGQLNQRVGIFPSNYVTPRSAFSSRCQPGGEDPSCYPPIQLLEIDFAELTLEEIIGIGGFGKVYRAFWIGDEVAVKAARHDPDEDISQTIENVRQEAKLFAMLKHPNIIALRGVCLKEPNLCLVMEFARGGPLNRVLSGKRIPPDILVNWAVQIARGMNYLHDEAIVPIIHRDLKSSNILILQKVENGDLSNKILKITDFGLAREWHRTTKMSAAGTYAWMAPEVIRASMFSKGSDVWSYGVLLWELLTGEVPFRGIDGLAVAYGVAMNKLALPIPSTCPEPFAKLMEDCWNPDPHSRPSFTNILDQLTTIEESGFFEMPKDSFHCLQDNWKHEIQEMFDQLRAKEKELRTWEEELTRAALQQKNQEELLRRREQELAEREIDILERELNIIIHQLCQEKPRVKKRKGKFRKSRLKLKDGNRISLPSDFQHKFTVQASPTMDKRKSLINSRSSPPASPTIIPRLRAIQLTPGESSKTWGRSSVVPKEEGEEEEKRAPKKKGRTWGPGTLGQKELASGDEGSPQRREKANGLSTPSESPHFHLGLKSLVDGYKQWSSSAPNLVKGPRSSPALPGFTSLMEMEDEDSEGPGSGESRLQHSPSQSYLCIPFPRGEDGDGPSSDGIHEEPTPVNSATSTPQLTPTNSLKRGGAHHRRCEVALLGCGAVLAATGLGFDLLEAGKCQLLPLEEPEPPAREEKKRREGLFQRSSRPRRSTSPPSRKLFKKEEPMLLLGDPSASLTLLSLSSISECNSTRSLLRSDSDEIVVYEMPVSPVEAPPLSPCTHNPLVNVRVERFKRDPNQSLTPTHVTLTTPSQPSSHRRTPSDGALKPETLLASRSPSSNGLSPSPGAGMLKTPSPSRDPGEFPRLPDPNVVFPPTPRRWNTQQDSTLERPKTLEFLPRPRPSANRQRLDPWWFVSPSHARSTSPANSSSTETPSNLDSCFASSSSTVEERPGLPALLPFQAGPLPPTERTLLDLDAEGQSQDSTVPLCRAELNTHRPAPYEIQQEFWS
# [3] = target: Vascular endothelial growth factor receptor 3 (Homo sapiens, UniProt P35916); assay: Inhibition of human VEGFR3 expressed in baculovirus insect cell system
# Vascular endothelial growth factor receptor 3, sequence (P35916 whole entry): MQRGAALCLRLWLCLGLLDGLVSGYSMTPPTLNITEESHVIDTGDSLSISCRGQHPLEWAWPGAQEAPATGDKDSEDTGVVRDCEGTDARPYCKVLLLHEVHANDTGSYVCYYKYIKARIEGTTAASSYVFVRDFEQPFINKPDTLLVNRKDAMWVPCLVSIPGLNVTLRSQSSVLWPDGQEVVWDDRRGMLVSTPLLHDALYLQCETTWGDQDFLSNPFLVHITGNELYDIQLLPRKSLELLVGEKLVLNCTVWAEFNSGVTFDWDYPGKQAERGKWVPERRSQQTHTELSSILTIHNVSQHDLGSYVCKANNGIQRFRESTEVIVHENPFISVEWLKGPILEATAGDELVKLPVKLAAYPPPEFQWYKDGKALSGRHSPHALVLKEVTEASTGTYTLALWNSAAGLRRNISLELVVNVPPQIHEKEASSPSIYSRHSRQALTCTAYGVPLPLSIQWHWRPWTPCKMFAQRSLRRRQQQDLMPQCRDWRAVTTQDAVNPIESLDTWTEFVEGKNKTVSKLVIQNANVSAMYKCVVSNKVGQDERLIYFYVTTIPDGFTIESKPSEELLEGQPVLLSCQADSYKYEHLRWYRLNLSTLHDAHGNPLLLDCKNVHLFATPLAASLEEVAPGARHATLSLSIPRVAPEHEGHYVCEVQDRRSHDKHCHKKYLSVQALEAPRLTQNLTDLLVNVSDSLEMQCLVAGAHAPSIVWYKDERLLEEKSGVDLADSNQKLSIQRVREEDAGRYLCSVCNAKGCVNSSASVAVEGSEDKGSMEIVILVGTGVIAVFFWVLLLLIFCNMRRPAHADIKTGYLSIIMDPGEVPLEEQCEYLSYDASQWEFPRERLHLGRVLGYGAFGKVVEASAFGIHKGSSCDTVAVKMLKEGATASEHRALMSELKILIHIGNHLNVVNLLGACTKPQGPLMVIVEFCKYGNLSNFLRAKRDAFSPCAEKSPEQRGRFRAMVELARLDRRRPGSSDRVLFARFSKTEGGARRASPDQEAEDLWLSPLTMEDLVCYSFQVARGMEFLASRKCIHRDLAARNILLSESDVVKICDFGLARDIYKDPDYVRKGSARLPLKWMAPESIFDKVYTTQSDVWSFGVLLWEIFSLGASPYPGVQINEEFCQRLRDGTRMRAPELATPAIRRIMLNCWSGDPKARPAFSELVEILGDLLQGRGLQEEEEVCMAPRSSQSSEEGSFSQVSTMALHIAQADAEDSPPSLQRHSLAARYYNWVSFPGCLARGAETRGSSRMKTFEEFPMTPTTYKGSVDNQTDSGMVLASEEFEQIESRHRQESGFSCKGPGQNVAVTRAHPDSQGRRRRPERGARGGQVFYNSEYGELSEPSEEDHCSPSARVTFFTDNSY
# Mus musculus [4] = assay: Neuroprotective activity against MPTP-induced loss of striatal dopamine markers in mouse at 2 mg/kg, po administered once daily; format: functional, organism-based; parameters: dose 2 mg/kg
# How it was run: (§2)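 Mouse MPTP neurotoxicity: low dose 20 mg/kg sc, assessing striatal DA terminals by GBR-12935 binding; high dose 40 mg/kg sc, assessing striatal DA markers and substantia nigra cell bodies by TH immunoreactivity. Test compounds given orally, q.d. or b.i.d.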
# [5] = target: Serine/threonine-protein kinase Chk1/2 (Homo sapiens, UniProt O96017+O14757); assay: Inhibition of human CHK1/2 expressed in baculovirus insect cell system
# [6] = Half life in Sprague-Dawley rat at 2 mg/kg, iv; format: ADME, organism-based; parameters: dose 2 mg/kg, route intravenous; details: in vivo
# How it was run: (§3)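 Rat PK: iv dose into lateral tail vein in 3% DMSO/30% solutol/67% PBS; oral gavage in 50% Tween 80/40% propylene carbonate/10% propylene glycol, rats fasted overnight before oral dosing. Serial tail-vein blood at seven times over 6 h into heparinized tubes. Plasma protein-precipitated with acetonitrile, analysed with internal standard by LC-MS/MS. Bioavailability from iv versus po AUCs.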
# [7] = AUC in Sprague-Dawley rat at 4 mg/kg, po; format: ADME, organism-based; parameters: dose 4 mg/kg, route oral; details: plasma
# How it was run: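 Rats were fasted overnight, then dosed by oral gavage in 50% Tween 80, 40% propylene carbonate and 10% propylene glycol. Serial heparinized blood samples were taken from the lateral tail vein at seven times over 6 h. Plasma was deproteinized with acetonitrile and analysed for drug against an internal standard by LC-MS/MS.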
# [8] = target: Mitogen-activated protein kinase 14 (Homo sapiens, UniProt Q16539); assay: Inhibition of human P38alpha expressed in baculovirus insect cell system
# [9] = Volume of distribution in Sprague-Dawley rat at 2 mg/kg, iv; format: ADME, organism-based; parameters: dose 2 mg/kg, route intravenous; details: in vivo; how it was run: as §3
# [10] = target: T3, Dual specificity mitogen-activated protein kinase kinase 4 (Homo sapiens, UniProt P45985); assay: Inhibition of human MKK4/7 expressed in baculovirus insect cell system
# T3 sequence (P45985 whole entry): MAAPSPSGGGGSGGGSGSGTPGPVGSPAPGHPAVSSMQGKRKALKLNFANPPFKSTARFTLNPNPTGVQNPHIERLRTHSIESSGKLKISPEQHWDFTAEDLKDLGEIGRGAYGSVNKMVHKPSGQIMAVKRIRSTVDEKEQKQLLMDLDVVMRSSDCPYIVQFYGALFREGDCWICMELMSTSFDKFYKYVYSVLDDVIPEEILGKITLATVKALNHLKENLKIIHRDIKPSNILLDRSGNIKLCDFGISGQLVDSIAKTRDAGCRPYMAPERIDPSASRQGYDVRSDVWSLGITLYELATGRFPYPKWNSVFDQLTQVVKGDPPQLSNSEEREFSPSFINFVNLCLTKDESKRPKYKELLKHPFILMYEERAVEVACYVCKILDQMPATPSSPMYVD
# [11] = target: High affinity nerve growth factor receptor (Homo sapiens, UniProt P04629); assay: Inhibition of human TrkA expressed in baculovirus insect cell system
# [12] = target: T2, Mitogen-activated protein kinase kinase kinase 9; assay: Inhibition of GST-fused human MLK1 expressed in CHO cells assessed as MKK4 phosphorylation; format: cell-based
# How it was run: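 CHO cells transfected with MLK1 plus dominant-negative MKK4 cDNA; phospho-MKK4 quantified by ELISA; IC50 derived.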
# Target sequence in this assay (P80192 whole entry, the tested form may be a part): as the sequence (P80192 whole entry, looked up, the tested form may be a part) above
# [13] = target: Mitogen-activated protein kinase kinase kinase 10 (Homo sapiens, UniProt Q02779); assay: Inhibition of human MLK2 expressed in baculovirus insect cell system
# How it was run: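 GST fusions of human MLK kinase domains from baculovirus (50 ng MLK1_KD, 150 ng MLK2_KD/LZ, 100 ng MLK3_KD), substrate 500 µg/mL myelin basic protein. Buffer 20 mM Hepes pH 7.2, 5 mM EGTA, 15 mM MgCl2, 1 mM DTT, 25 mM β-glycerophosphate, 0.1% BSA, 2% DMSO. […] 15 min at 37 °C, TCA precipitation, scintillation counting. IC50 by variable-slope sigmoidal fit, average of duplicates within 20%.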
# [14] = target: Tyrosine-protein kinase Fyn (Homo sapiens, UniProt P06241); assay: Inhibition of human Fyn kinase expressed in baculovirus insect cell system
# Protein kinase C (PKC) = assay: Inhibition of human PKC expressed in baculovirus insect cell system
# [15] = target: Tyrosine-protein kinase Lck (Homo sapiens, UniProt P06239); assay: Inhibition of human Lck expressed in baculovirus insect cell system
# [16] = target: Vascular endothelial growth factor receptor 2 (Homo sapiens, UniProt P35968); assay: Inhibition of human VEGFR2 expressed in baculovirus insect cell system
# [17] = Cmax in Sprague-Dawley rat at 4 mg/kg, po; format: ADME, organism-based; parameters: dose 4 mg/kg, route oral; details: in vivo
# [18] = Clearance in Sprague-Dawley rat at 2 mg/kg, iv; format: ADME, organism-based; parameters: dose 2 mg/kg, route intravenous; details: in vivo; how it was run: as §3
# [19] = target: Fibroblast growth factor receptor 1 (Homo sapiens, UniProt P11362); assay: Inhibition of human FGFR1 expressed in baculovirus insect cell system
# [20] = target: T1, Mitogen-activated protein kinase kinase kinase 11; assay: Inhibition of GST-fused human MLK3
# How it was run: (§4)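 GST fusions of human MLK kinase domains from baculovirus (50 ng MLK1_KD, 150 ng MLK2_KD/LZ, 100 ng MLK3_KD), substrate 500 µg/mL myelin basic protein. Buffer 20 mM Hepes pH 7.2, 5 mM EGTA, 15 mM MgCl2, 1 mM DTT, 25 mM β-glycerophosphate, 0.1% BSA, 2% DMSO.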
# Target sequence in this assay (Q16584 whole entry, the tested form may be a part): as the sequence (Q16584 whole entry, looked up, the tested form may be a part) above
# [21] = target: Platelet-derived growth factor receptor beta (Homo sapiens, UniProt P09619); assay: Inhibition of human PDGFRbeta expressed in baculovirus insect cell system
# [22] = target: T2, Mitogen-activated protein kinase kinase kinase 9; assay: Inhibition of GST-fused human MLK1; how it was run: as §4
# Target sequence in this assay (P80192 whole entry, the tested form may be a part): as the sequence (P80192 whole entry, looked up, the tested form may be a part) above
# [23] = target: c-Jun N-terminal kinase, JNK (Homo sapiens, UniProt P45983+P53779+P45984); assay: Inhibition of human JNK expressed in baculovirus insect cell system
# Mus musculus [24] = assay: Neuroprotective activity against MPTP-induced loss of substantia nigra dopamine cell bodies in mouse at 2 mg/kg, po administered once daily; format: functional, organism-based; parameters: dose 2 mg/kg; how it was run: as §2
# [25] = Inhibition of human IRK expressed in baculovirus insect cell system
# [26] = Half life in Sprague-Dawley rat at 4 mg/kg, po; format: ADME, organism-based; parameters: dose 4 mg/kg, route oral; details: in vivo
# [27] = AUC in Sprague-Dawley rat at 2 mg/kg, iv; format: ADME, organism-based; parameters: dose 2 mg/kg, route intravenous; details: plasma
# How it was run: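 Single intravenous dose into the lateral tail vein in 3% DMSO, 30% solutol and 67% phosphate-buffered saline. Serial heparinized blood samples were taken from the lateral tail vein at seven times over 6 h. Plasma was separated by centrifugation, deproteinized with acetonitrile and analysed for drug against an internal standard by LC-MS/MS.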
# Cyclin-dependent kinase = assay: Inhibition of human CDK expressed in baculovirus insect cell system
# SH-SY5Y = assay: Neuroprotective activity against human SH-SY5Y cells assessed as inhibition of MPP+-induced cell death; format: functional, cell-based
# Mus musculus [28] = assay: Inhibition of MPTP-induced increase in pMKK4 levels in mouse at 6.7 mg/kg, po administered 2 hrs before MPTP challenge followed by 40 mg/kg, sc 2 hrs after MPTP challenge; format: functional
# How it was run: (§5)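 Mice dosed orally at 6.7 mg/kg 2 h before and 2 h after MPTP (40 mg/kg sc). Substantia nigra dissected 2 h after second dose; pMKK4 measured by immunoblot against treated and control groups. Plasma drug levels taken 2 h after dosing (4 h post-MPTP).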
# [29] = Oral bioavailability in Sprague-Dawley rat at 4 mg/kg; format: ADME, organism-based; details: in vivo; how it was run: as §3
# [30] = target: Vascular endothelial growth factor receptor 1 (Homo sapiens, UniProt P17948); assay: Inhibition of human VEGFR1 expressed in baculovirus insect cell system
# Vascular endothelial growth factor receptor 1, sequence (P17948 whole entry): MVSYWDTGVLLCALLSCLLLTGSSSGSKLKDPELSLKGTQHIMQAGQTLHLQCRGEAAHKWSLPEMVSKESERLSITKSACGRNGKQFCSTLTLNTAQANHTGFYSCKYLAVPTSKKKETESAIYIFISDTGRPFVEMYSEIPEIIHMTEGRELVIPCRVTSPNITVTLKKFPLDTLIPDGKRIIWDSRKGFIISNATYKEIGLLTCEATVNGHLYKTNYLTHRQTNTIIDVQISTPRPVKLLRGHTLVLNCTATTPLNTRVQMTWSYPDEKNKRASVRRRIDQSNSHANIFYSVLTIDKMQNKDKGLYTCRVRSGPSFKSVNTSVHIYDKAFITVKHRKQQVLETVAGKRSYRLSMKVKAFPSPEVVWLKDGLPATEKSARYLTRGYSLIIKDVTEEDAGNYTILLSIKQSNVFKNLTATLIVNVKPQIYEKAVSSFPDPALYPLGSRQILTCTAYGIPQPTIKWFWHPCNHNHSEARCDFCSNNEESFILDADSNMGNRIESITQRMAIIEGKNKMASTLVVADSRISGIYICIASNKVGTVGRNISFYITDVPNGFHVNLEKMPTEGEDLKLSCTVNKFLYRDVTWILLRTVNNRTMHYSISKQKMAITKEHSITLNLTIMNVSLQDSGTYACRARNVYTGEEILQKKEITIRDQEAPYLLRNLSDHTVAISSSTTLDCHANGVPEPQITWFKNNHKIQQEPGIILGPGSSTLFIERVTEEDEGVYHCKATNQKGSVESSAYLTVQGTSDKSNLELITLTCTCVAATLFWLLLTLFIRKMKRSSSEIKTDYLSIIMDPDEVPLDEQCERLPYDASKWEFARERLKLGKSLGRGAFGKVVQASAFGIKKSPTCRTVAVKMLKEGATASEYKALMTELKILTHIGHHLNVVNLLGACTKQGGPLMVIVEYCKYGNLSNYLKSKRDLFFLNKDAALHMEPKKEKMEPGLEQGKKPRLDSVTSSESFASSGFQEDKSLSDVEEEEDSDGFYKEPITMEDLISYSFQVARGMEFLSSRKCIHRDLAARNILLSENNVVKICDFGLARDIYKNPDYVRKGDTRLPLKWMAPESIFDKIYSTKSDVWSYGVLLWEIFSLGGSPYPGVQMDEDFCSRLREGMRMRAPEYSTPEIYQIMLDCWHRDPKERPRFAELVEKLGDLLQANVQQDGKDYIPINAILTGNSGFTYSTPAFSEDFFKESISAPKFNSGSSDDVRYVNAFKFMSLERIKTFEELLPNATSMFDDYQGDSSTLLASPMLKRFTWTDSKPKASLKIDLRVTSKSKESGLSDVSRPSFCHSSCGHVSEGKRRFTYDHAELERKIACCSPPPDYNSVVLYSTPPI
# [31] = Plasma concentration in mouse at 6.7 mg/kg, po administered 2 hrs before MPTP challenge followed by 40 mg/kg, sc 2 hrs after MPTP challenge; format: ADME, organism-based; details: other: po followed by sc; how it was run: as §5
# [32] = Metabolic stability in rat liver S9 fraction after 2 hrs in presence of NADPH; format: ADME, subcellular; details: read-out: Stability
# How it was run: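 Incubated 2 h in rat liver S9 preparation with NADPH; percent parent remaining reported.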
# Mus musculus [33] = assay: Inhibition of MPTP-induced increase in pMKK4 levels in mouse at 1 mg/kg, sc administered 2 hrs before MPTP challenge followed by 10 mg/kg, sc 2 hrs after MPTP challenge
structure (smiles),measurement,setting,value
N#CCCCOc1ccc2c(c1)CCc1c-2c2c(c3c4ccccc4n(CCO)c13)CNC2=O,inhibition,[1],46%
same,inhibition,[2],58%
COc1ccc2c(c1)CCc1c-2c2c(c3c4ccccc4n(CCO)c13)CNC2=O,IC50,[3],> 10000 nM
same,Activity,Mus musculus [4],Active
same,IC50,[5],> 10000 nM
same,half-life,[6],0.6 h
same,AUC,[7],1990 ng·h/mL
same,IC50,[8],> 10000 nM
same,Vd,[9],0.9 L/kg
same,IC50,[10],> 3000 nM
same,IC50,[11],1270 nM
same,IC50,[12],127 nM
same,IC50,[13],1580 nM
same,IC50,[14],3400 nM
same,IC50,Protein kinase C (PKC),> 10000 nM
same,IC50,[15],6400 nM
same,IC50,[16],4720 nM
same,Cmax,[17],572 ng/mL
same,clearance,[18],19 mL/min/kg
same,IC50,[19],> 10000 nM
same,IC50,[20],55 nM
same,IC50,[21],> 10000 nM
same,IC50,[22],103 nM
same,IC50,[23],> 30000 nM
same,Activity,Mus musculus [24],Active
same,IC50,[25],> 10000 nM
same,half-life,[26],1.4 h
same,AUC,[27],1730 ng·h/mL
same,IC50,Cyclin-dependent kinase,> 10000 nM
same,IC50,SH-SY5Y,32 nM
same,inhibition (INH),Mus musculus [28],68%
same,bioavailability,[29],57%
same,IC50,[30],> 10000 nM
same,concentration at 2 h,[31],250 nM
same,remaining at 2 h,[32],44%
O=C1NCc2c1c1c(c3c2c2ccccc2n3CCO)CCc2cc(OCCOCc3ccccc3)ccc2-1,inhibition,[1],0%
same,inhibition,[2],9%
O=C1NCc2c1c1c(c3c2c2ccccc2n3CCO)CCc2cc(OC3CCCCC3)ccc2-1,inhibition,[1],4%
same,inhibition,[2],35%
O=C1NCc2c1c1c(c3c2c2ccccc2n3CCO)CCc2ccccc2-1,IC50,[20],1000 nM
same,inhibition,[2],14%
CCSCc1ccc2c(c1)c1c3c(c4c5cc(CSCC)ccc5n5c4c1n2[C@H]1C[C@](O)(C(=O)OC)[C@]5(C)O1)CNC3=O [CEP-1347],IC50,[3],39 nM
same,IC50,[12],72 nM
same,IC50,[16],43 nM
same,inhibition (INH),Mus musculus [33],45%
same,IC50,[20],64 nM
same,IC50,SH-SY5Y,5.3 nM
same,IC50,[30],209 nM
O=C1NCc2c1c1c(c3c2c2ccccc2n3CCO)CCc2cc(OCC3CC3)ccc2-1,inhibition,[1],32%
same,inhibition,[2],30%
COc1ccc2c(c1)CCc1c-2c2c(c3c1[nH]c1ccccc13)CNC2=O,IC50,[20],274 nM
same,IC50,[22],188 nM
O=C1NCc2c1c1c(c3c2c2ccccc2n3CCO)CCc2cc(OCc3ccccn3)ccc2-1,inhibition,[1],30%
same,inhibition,[2],36%
